Reference: PMC4317570 (Cell metabolism, 2015)

Columns and labels:
RORγ LBD [1] = assay: Fluorescein-NCOA2 coactivator peptide recruitment, fluorescence polarization; assay type: biochemical; conditions: fluoresceinated NCOA2 peptide, holo vs apo receptor
RORγ LBD [2] = assay: CD thermal denaturation of RORγ LBD, apo vs holo; assay type: binding; conditions: holo vs apo receptor
[3] = tested on: Sc4mol-/- naïve CD4+ T cells; assay: Th17 cell polarization of RORγt-cre Sc4mol-/- naïve CD4+ T cells; assay type: cell-based, mouse
RORγ [4] = biological target: T1, RORγ (Mus musculus, UniProt P51450); assay: RORγ reporter assay in mammalian cells; assay type: cell-based; conditions: mammalian cells (HEK293T)
T1 sequence (P51450 267-516 limits assumed): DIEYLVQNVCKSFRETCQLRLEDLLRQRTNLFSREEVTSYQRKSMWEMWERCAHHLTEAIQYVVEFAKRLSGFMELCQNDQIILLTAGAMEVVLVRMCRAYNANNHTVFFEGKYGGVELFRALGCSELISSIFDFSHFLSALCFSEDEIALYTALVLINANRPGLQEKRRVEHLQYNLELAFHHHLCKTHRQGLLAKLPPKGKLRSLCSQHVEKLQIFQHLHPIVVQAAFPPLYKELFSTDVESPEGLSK
Summary of the method: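 HEK293T cells are co-transfected with a RORγ-gal4 fusion plus a GAL4 UAS firefly luciferase reporter (luc2p) and exposed to test compound. Luciferase activity is the read-out. Data are averages of technical triplicates ± standard deviation, representative of n=6 experiments. Statistics use two-tailed unpaired Student's t-test on aggregated experiments.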

RORγ [5] = biological target: RORγ (Mus musculus, UniProt P51450); assay: RORγ-gal4/UAS luciferase reporter in insect cells grown in sterol-free CDM; assay type: cell-based
Summary of the method: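 Drosophila Kc167 cells are kept in continuous culture in lipid-free chemically defined medium: 40% Grace's medium, 10% Murashige–Skoog micronutrients, 1% NEAS, 1 mM pyruvate, 2% ITS-A and 1% Pluronic F-68. Cells are transiently transfected with RORγ-gal4 plus a UAS luc2p firefly luciferase reporter (minimal hsp70 promoter), then treated with test compound. EC50 is derived from reporter activity. Each compound is tested at least twice in technical triplicates ± standard deviation.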

[6] = tested on: RORγ reporter activity in U937ROR cells; assay type: cell-based; conditions: media supplemented with exogenous cholesterol
RORγ LBD [7] = assay: Competition binding with fluorescein-labeled 25-hydroxycholesterol; conditions: recombinant RORγ
[8] = tested on: RORγ reporter activity in SXLT cells; assay: Full length RORγ reporter; assay type: cell-based; conditions: media supplemented with compound, Fdft1-/- SXLT cells
Summary of the method: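 Fdft1−/− SXLT cells are transfected with a full-length RORγ construct driving a firefly luciferase reporter from an endogenous Il-23r enhancer element. Test compound is added to the medium, and luciferase activity is read. Data are technical triplicates ± standard deviation, representative of n=4 experiments. Comparison is by two-tailed unpaired Student's t-test on aggregated experiments.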

Q: What does the source list for CC(C)CCC[C@@H](C)[C@H]1CC[C@H]2C3=CCC4[C@H](C(=O)O)[C@@H](O)CC[C@]4(C)[C@H]3CC[C@]12C (stereo partly drawn) [4ACD7, 4α-carboxy-cholest-7-en-3β-ol]?
A: Co-activator peptide recruitment to RORγ (RORγ LBD [1]): promote the recruitment; Thermal stability of the RORγ LBD (RORγ LBD [2]): increase stability

Q: Which results are given for CC(C)=CCC[C@@H](C)[C@H]1CC[C@H]2C3=C(CC[C@]12C)[C@@]1(C)CCC(O)[C@@](C)(C(=O)O)C1CC3 (stereo partly drawn) [4ACD8, 4α–carboxy, 4β-methyl-cholesta-8,24-dien-3-ol]?
A: Co-activator peptide recruitment to RORγ (RORγ LBD [1]): promoted co-activator peptide recruitment; Thermal stability of the RORγ LBD (RORγ LBD [2]): increased the thermal stability; Th17 cell differentiation in Sc4mol-/- naïve CD4+ T cells ([3]; 1 μM added to media): rescues Th17 cell differentiation; RORγ reporter activity in mammalian cells (RORγ [4]): specific agonist activity

Q: How did the EC50 (RORγ [5]) turn out when CC(C)=CCC[C@@H](C)[C@H]1CC[C@@]2(C)C3=CCC4[C@](C)(C=O)C(O)CC[C@]4(C)[C@H]3CC[C@]12C (stereo partly drawn) [4α–formyl,4β,14α-dimethyl-cholesta-7,24-dien-3-ol] was run?
A: Its EC50 is 150 to 500 nM.

Q: What about the “RORγ reporter activity in mammalian cells” value (RORγ [4]) of the same molecule?
A: The value was “no activity”.

Q: With CC(C)=CCCC(C)C1CCC2(C)C3=CCC4C(C)(CO)C(O)CCC4(C)C3CCC12C (stereo not drawn) [4α–hydroxymethyl,4β,14α-dimethyl-cholesta-7,24-dien-3-ol] as the molecule, how does the “RORγ reporter activity in mammalian cells” value (RORγ [4]) read?
A: Its value is “no activity”.

Q: CC(C)=CCC[C@@H](C)[C@H]1CC=C2C3=C(CC[C@@]21C)[C@@]1(C)CCC(O)C(C)(C)C1CC3 (stereo partly drawn) [FF-MAS, 4α,4β-dimethyl-cholesta-8,14,24-trien-3-ol, reference compound] was tested. Which “RORγ reporter activity in mammalian cells” value (RORγ [4]) did it give?
A: Its value is “weak agonist”.

Q: How did the “RORγ reporter activity in U937ROR cells” value [6] turn out when C=CCN(C)CCCCCCOc1ccc(C(=O)c2ccc(Br)cc2)c(F)c1.O=C(O)/C=C/C(=O)O [Ro 48-8071 fumarate] was run?
A: Its value is “inhibited in a dose dependent fashion”.

Q: With CC(C)=CCC[C@@H](C)[C@H]1CC[C@H]2C3=C(CC[C@]12C)[C@@]1(C)CCC(O)C(C)(C)C1CC3 (stereo partly drawn) [T-MAS, 4α,4β-dimethyl-cholesta-8,24-dien-3-ol] as the molecule, how does the “Binding to RORγ” value (RORγ LBD [7]) read?
A: Its value is “bind very weakly if at all”.

Q: CC(C)CCC[C@@H](C)[C@H]1CC[C@H]2[C@@H]3CC=C4C[C@@H](O)CC[C@]4(C)[C@H]3CC[C@]12C [cholesterol, reference compound] was tested. Which “Th17 polarization defect of Sc4mol-/- T cells” value ([3]; supplementation of media) did it give?
A: The value was “could not be alleviated”.

Q: For CC(C)=CCC[C@@H](C)[C@H]1CC[C@@]2(C)C3=C(CC[C@]12C)[C@@]1(C)CC[C@H](O)C(C)(C)[C@@H]1CC3 [lanosterol, 14α,4α,4β-trimethyl-cholesta-8,24-dien-3-ol], which “RORγ reporter activity in insect cells” value (RORγ [5]; higher concentrations) is on record?
A: The value was “significant RORγ reporter activity”.

Q: And the “RORγ reporter activity in insect cells” value (RORγ [5]; physiological concentrations (1 μM))?
A: Its value is “little to no activity”.

Q: For CC[C@H](C)C(=O)O[C@H]1C[C@@H](C)C=C2C=C[C@H](C)[C@H](CC[C@@H]3C[C@@H](O)CC(=O)O3)[C@H]21 [lovastatin], which “RORγ reporter activity in U937ROR cells” value [6] is on record?
A: The value was “inhibited in a dose dependent fashion”.

Q: CC(C)=CCC/C(C)=C/CC/C(C)=C/CC/C=C(\C)CC/C=C(\C)CCC=C(C)C [squalene] was tested. Which “Rescue of full length RORγ reporter activity in SXLT cells” value [8] did it give?
A: Its value is “partially rescue”.
